From article PMC8915966 (Proceedings of the National Academy of Sciences of the …, 2022)
Where no end group is shown, it is not given here.

What was measured:
[1] = tested on: FITC-LPS binding to RAW 264.7 cells; assay: Flow cytometry of FITC-LPS binding to RAW 264.7 cells; assay type: cell-based; conditions: posttreatment with 40 μM peptide, FITC-LPS 40 μg/mL, 30 min, 4 °C; MFI
Summary of the method: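 RAW 264.7 cells (10⁶) were exposed under serum-free conditions at 4 °C for 30 min to test compound (40 μM) or FITC-labelled E. coli O55:B5 LPS (40 μg/mL), given before or after the other. Cells were PBS-washed and surface fluorescence was read by flow cytometry as MFI (%). Three independent experiments, mean ± SEM, one-way ANOVA with Dunnett's test.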

RAW 264.7 cells = assay: Cytotoxicity, WST-8 assay; assay type: cell-based; conditions: 24 h
ICR mice = assay: In vivo toxicity; conditions: for kidney histology, in words: 20 mg/kg, two doses for 3 d, hematoxylin and eosin
Summary of the method: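 Female ICR mice, n = 5 per group, received test compound i.p. at a low (5 mg/kg/day for 5 d) or high (20 mg/kg twice per day for 3 d) regimen. Serum creatinine, AST and ALT were measured and compared with controls by one-way ANOVA with Dunnett's test; mean ± SEM.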

[2] = tested on: E. coli K1-infected ICR mice; assay: E. coli K1 sepsis mouse model; assay type: in vivo
TLR4/MD-2 = TLR4/MD-2 (Homo sapiens, UniProt O00206+Q9Y6Y9); assay: SPR binding to TLR4/MD-2 complex
Chain of TLR4/MD-2 (O00206 24-631 limits assumed): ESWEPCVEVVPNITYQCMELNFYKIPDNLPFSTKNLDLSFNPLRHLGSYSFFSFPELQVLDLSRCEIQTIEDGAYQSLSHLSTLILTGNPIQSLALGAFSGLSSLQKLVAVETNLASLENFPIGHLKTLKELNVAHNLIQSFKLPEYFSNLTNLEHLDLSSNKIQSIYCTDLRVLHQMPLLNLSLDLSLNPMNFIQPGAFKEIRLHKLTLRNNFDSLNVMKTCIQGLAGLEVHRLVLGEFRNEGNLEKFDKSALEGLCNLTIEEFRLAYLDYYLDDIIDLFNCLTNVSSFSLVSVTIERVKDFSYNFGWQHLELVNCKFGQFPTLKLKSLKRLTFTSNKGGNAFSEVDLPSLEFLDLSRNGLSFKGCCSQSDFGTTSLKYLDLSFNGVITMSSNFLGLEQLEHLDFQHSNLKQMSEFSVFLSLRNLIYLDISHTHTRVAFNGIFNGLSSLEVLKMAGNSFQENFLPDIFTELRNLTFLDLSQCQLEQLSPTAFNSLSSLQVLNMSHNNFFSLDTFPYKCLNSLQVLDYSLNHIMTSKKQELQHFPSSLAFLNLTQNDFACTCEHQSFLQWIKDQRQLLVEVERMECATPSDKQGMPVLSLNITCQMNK
Chain of TLR4/MD-2 (Q9Y6Y9 17-160 limits assumed): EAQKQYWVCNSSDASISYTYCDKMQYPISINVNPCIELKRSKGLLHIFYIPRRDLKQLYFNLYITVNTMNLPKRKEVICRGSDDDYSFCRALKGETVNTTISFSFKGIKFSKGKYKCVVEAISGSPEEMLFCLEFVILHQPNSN

TLR4 [3] = target: TLR4 (Homo sapiens, UniProt O00206); assay: SPR binding to TLR4
Chain of TLR4 (Homo sapiens, UniProt O00206) (O00206 24-839): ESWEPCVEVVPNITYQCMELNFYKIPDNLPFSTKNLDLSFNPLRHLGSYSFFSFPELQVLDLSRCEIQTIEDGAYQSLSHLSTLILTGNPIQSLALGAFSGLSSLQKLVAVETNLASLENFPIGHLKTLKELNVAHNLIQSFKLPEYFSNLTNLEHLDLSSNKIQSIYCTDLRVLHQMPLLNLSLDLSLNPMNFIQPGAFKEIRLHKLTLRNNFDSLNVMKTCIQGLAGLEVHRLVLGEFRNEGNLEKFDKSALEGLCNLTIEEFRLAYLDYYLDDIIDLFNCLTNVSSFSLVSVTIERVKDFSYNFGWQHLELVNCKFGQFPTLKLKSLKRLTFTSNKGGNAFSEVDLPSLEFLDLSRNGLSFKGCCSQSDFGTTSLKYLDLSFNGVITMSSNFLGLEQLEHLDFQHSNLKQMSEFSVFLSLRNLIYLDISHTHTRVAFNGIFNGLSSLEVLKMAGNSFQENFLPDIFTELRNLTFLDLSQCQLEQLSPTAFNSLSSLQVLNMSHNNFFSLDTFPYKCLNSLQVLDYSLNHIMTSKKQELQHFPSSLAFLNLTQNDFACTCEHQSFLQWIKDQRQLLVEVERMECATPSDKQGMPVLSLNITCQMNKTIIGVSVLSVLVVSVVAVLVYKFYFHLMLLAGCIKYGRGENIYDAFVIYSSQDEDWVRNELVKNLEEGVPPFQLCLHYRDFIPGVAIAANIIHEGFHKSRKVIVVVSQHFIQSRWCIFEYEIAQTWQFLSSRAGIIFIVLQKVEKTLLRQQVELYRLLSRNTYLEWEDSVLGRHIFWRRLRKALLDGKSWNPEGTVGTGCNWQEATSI

MD-2 [4] = target: T1, MD-2 (Homo sapiens, UniProt Q9Y6Y9); assay: SPR binding to MD-2
T1 sequence (Q9Y6Y9 19-160): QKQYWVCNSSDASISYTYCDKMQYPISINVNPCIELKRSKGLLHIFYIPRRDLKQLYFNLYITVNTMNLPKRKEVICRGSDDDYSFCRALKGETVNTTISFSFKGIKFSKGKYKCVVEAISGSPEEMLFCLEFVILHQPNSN

TLR4 [5] = conditions: read-out: binding affinity of LPS to TLR4; cited from earlier work
MD-2 [6] = conditions: read-out: binding affinity of LPS to MD-2; cited from earlier work
[7] = target: TLR4/MD-2 complex (human) (UniProt O00206); assay: SPR
Chain of TLR4/MD-2 complex (human) (O00206 24-839, one chain of several): as the sequence (O00206 24-839) above

[8] = 20 mg/kg i.p. twice per day for 3 d, ICR mice, n = 5
[9] = 1 mg/kg i.p., E. coli K1 5 × 10^6 CFU/mouse, serum

In the case of Polymyxin B [PMB], the “competitive displacement of prebound LPS on RAW 264.7 cells” value [1] is reported as “no competitive impact”, the cell survival rate (RAW 264.7 cells; 50 μM peptide) is reported as 30.6% and the cell survival rate (RAW 264.7 cells; 100 μM peptide) is reported as 15.5%. The “elevation of blood urea nitrogen (BUN) level” value (ICR mice; [8]) was 26.6%, the “elevation of serum creatinine level” value (ICR mice; [8]) was 37.1% and the “increase of ALT level” value (ICR mice; [8]) was 30.6%. The “increase of AST level” value (ICR mice; [8]) was 17.8%, the “kidney histology, in words” value (ICR mice) was “notable kidney damage” and the “reduction of endotoxin levels” value ([2]; 1 mg/kg i.p., E. coli K1 5 × 10^6 CFU/mouse, 16 h later, n = 5) was 34.6%. For the same substance, the “ALT level reduced to” value [2, 9] was 19.4%, the “AST level reduced to” value [2, 9] was 25.7% and the “BUN level reduced to” value [2, 9] was 16.7%. For the same substance, the “serum and lung tissue levels of TNF-α and IL-6, in words” value ([2]; 1 mg/kg, compared to E. coli K1–infected control mice, ELISA) was “significantly reduced” and the “lung tissue histology, in words” value ([2]; 1 mg/kg, hematoxylin and eosin, neutrophil infiltration) was “significantly protected against lung damage”.

In the case of “RWKIFKKIEKVGRNVRDGIIKAGPAVAVVGQAATVVK-NH2 [Papiliocin]”, the Kd (TLR4/MD-2) is reported as 3.7 µM, the kon (TLR4/MD-2; read-out: association rate, TLR4/MD-2 complex) is reported as 3850 M⁻¹ s⁻¹ and the koff (TLR4/MD-2; read-out: dissociation rate, TLR4/MD-2 complex) is reported as 0.0141 s⁻¹. It also gave a Kd (TLR4 [3]) of 0.41 µM, a Kd (MD-2 [4]) of 1.1 µM and a cell survival rate (RAW 264.7 cells; 50 μM peptide) of 100%. The cell survival rate (RAW 264.7 cells; 100 μM peptide) was 78.0%, the “change in creatinine level compared to the control, in words” value (ICR mice; 5 mg/kg/day for 5 d and 20 mg/kg twice per day for 3 d, i.p.) was “neither lower dose of PMB nor any dose of papiliocin induced any aberrant changes in creatine level” and the “kidney histology, in words” value (ICR mice) was “did not show any signs of morphology changes in the kidneys”.

For lipopolysaccharide [LPS], the Kd (TLR4 [5]) is given as 14.1 µM and the Kd (MD-2 [6]) is given as 8.7 µM.

Work on papiliocin (peptide) yielded a koff [7] of 0.0141 s⁻¹ and a kon [7] of 3850 M⁻¹ s⁻¹.

With papiliocin G23P (peptide) the fold lower affinity compared to papiliocin [7] was 100 fold.

Work on papiliocin P24G (peptide) yielded a fold lower affinity compared to papiliocin [7] of 10 fold.
